Screening data deposited in PubChem by several laboratories.
APP 5'UTR act – APP 5'UTR luciferase reporter activation. SH-SY5Y APP 5'UTR luciferase reporter, luminescence; zero percent = DMSO vehicle wells. activation, % at 2 µM. hit rate 1% among 190,000. AID 1276;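 active = activation above a set limit, based on mean plus 3 SD of controls, cut at about 140% in these data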
STAT3 blocker – STAT3 signaling inhibition | inhibition, % at 5.5 µM | hit rate 0.89% among 190,000 | U3A cells, IL-6 STAT3-luciferase reporter, luminescence; host cell line lacks STAT1;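 active = inhibition above the mean inhibition across all screened compounds plus 3 SD, cut at about 44% in these data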;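 note: 0% = DMSO only wells and 100% = 100 µM nifuroxazide control wells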
STAT1 act – STAT1 signaling activation; activation (% of control), % at 5.5 µM; AID 932; hit rate 2.6% among 200,000; NIH 3T3 STAT1-luciferase reporter, IFN-gamma, luminescence; 100% = IFN-gamma alone, no compound;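 active = activation above the screen-wide mean activation plus 3 SD, cut at about 130% in these data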;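 note: raw ratio to IFN-gamma control signal so 100% means no change and 0% no light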
STAT3 activator – activators of IL-6 induced STAT3 signaling | hit rate 0.91% among 190,000 | activation (% of control), % at 5.6 µM | AID 871 | U3A cells, IL-6 STAT3-luciferase reporter, luminescence; 100% = signal with IL-6 EC80 alone;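 active = activation above the screen-wide mean of compound activation plus 3 SD, cut at about 130% in these data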;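 note: 0% = background luminescence of wells with medium and substrate only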
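Material: STAT1-lacking human U3A cells, STAT3 luciferase reporter | Benchmarks: IL-6-only wells as 100% reference | Probe or stimulus: IL-6 (33 ng/mL) | Timing: Compound 1 h, then IL-6 6 h at 37 °C | Detection: Luminescence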
STAT1 inh – STAT1 signaling inhibition; AID 920; NIH 3T3 STAT1-luciferase reporter, IFN-gamma, luminescence; inhibition, % at 5.5 µM; hit rate 0.35% among 200,000;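 active = inhibition above a set limit, the mean inhibition across all tested compounds plus 3 SD, cut at about 34% in these data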;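 note: 0% = IFN-gamma with DMSO and 100% = IFN-gamma with 300 µM nifuroxazide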
NF-kB neuron act – NF-kB expression increase, human neuronal cells; NF-kB reporter expression; active compounds read high; fold change at 12.5 µM; hit rate 1.6% among 190,000; in the data active = fold change above about 3.3
* = called active by the depositor. Sampled rows, rich in hits. Any-hit rate of the full collection: about 4.9%.

How did O=C1C=C(NCCN2CCOCC2)C(=O)c2cnccc21 do in these assays?
APP 5'UTR act: -13; STAT3 blocker: 83*; STAT1 act: 52; STAT3 activator: 28; STAT1 inh: 53*; NF-kB neuron act: 0.26

How did CCOC(=O)COc1ccccc1C1Nc2ccccc2C(=O)N1c1cccc(Cl)c1 (configuration not stated) do in these assays?
APP 5'UTR act: 60; STAT3 blocker: 3; STAT1 act: 108; STAT3 activator: 102; STAT1 inh: -9; NF-kB neuron act: 2.1

What do the screens show for `CCC(C)NC(=O)c1ccc([N+](=O)[O-])c(Cl)c1` (configuration not stated)?
APP 5'UTR act: -13; STAT3 blocker: 0; STAT1 act: 106; STAT3 activator: 98; STAT1 inh: -7; NF-kB neuron act: 1.1

How did CCCn1c(SCC(=O)Nc2nnc(CC)s2)nnc1-c1ccncc1 do in these assays?
APP 5'UTR act: 2; STAT3 blocker: 5; STAT1 act: 102; STAT3 activator: 100; STAT1 inh: -4; NF-kB neuron act: 1

What do the screens show for `COc1ccc(N/C=C\C(=O)c2ccc(C)cc2)cc1OC`?
APP 5'UTR act: 17; STAT3 blocker: 8; STAT1 act: 143*; STAT3 activator: 99; STAT1 inh: -49; NF-kB neuron act: 2.6

How did Cc1cccc2c1OCC/C2=N\NC(=O)COc1ccccc1Cl do in these assays?
APP 5'UTR act: 6; STAT3 blocker: 16; STAT1 act: 130*; STAT3 activator: 89; STAT1 inh: -33; NF-kB neuron act: 2

Results for COc1ccc(Oc2ccc(NC(=O)c3ccccc3C)cc2)cc1 ?
APP 5'UTR act: -1; STAT3 blocker: 16; STAT1 act: 87; STAT3 activator: 91; STAT1 inh: 12; NF-kB neuron act: 1.3

Results for O=c1[nH]c2ccccc2nc1/C=C(\O)c1cccs1 ?
APP 5'UTR act: 96; STAT3 blocker: -84; STAT1 act: 146*; STAT3 activator: 169*; STAT1 inh: -51; NF-kB neuron act: 1.5

Results for Clc1ccc2[nH]c(-c3ccccc3)cc2c1 ?
APP 5'UTR act: 119; STAT3 blocker: 8; STAT1 act: 138*; STAT3 activator: 98; STAT1 inh: -42; NF-kB neuron act: 3.9*

Results for COc1cc2c(cc1NC(=O)C1CCCO1)oc1ccccc12 (configuration not stated) ?
APP 5'UTR act: 162*; STAT3 blocker: -76; STAT1 act: 147*; STAT3 activator: 166*; STAT1 inh: -51; NF-kB neuron act: 5.6*

Results for O=C(Nc1nc(-c2ccccn2)cs1)c1ccc(Cl)s1 ?
APP 5'UTR act: -77; STAT3 blocker: -10; STAT1 act: 101; STAT3 activator: 108; STAT1 inh: 0; NF-kB neuron act: 2

What do the screens show for `O=C(CCCc1ccccc1)NCCC1=CCCCC1`?
APP 5'UTR act: -16; STAT3 blocker: -4; STAT1 act: 136*; STAT3 activator: 114; STAT1 inh: -41; NF-kB neuron act: 1.3

What do the screens show for `CC(=O)Nc1sc2c(c1C(N)=O)CCC2`?
APP 5'UTR act: -10; STAT3 blocker: 7; STAT1 act: 94; STAT3 activator: 95; STAT1 inh: 1; NF-kB neuron act: 0.82

How did CCCCN(Cc1ccccc1)C(=O)CCN1C(=O)C2C3C=CC(C3)C2C1=O (configuration not stated) do in these assays?
APP 5'UTR act: 9; STAT3 blocker: 14; STAT1 act: 100; STAT3 activator: 94; STAT1 inh: -1; NF-kB neuron act: 0.95

Results for O=C(/C=C/Sc1ccccc1)c1ccc(Cl)cc1 ?
APP 5'UTR act: -5; STAT3 blocker: 14; STAT1 act: 123; STAT3 activator: 90; STAT1 inh: -25; NF-kB neuron act: 6.2*

How did CS(=O)(=O)c1ccc(C(=O)NC2CCCc3ccccc32)cc1 (configuration not stated) do in these assays?
APP 5'UTR act: 47; STAT3 blocker: 1; STAT1 act: 97; STAT3 activator: 101; STAT1 inh: 3; NF-kB neuron act: 1

How did Cc1cccc(N=c2c([N+](=O)[O-])nn(-c3ccc(Cl)cc3)n2O)c1 do in these assays?
APP 5'UTR act: 21; STAT3 blocker: 8; STAT1 act: 104; STAT3 activator: 94; STAT1 inh: -4; NF-kB neuron act: 1.5

Results for Cc1cc(N)n(-c2nc3ccccc3s2)n1 ?
APP 5'UTR act: 113; STAT3 blocker: 6; STAT1 act: 122; STAT3 activator: 102; STAT1 inh: -23; NF-kB neuron act: 4.5*

Results for CSc1ccc(-c2cc(=O)c3ccccc3o2)cc1 ?
APP 5'UTR act: 142*; STAT3 blocker: -45; STAT1 act: 134*; STAT3 activator: 141*; STAT1 inh: -37; NF-kB neuron act: 3.1

What do the screens show for `CCOc1ccc(NC(=O)c2ccccc2O)cc1`?
APP 5'UTR act: 118; STAT3 blocker: 24; STAT1 act: 101; STAT3 activator: 83; STAT1 inh: -3; NF-kB neuron act: 6.3*

What do the screens show for `O=C(COc1ccc(F)cc1)c1ccc2c(c1)CCCC2`?
APP 5'UTR act: 71; STAT3 blocker: 8; STAT1 act: 137*; STAT3 activator: 102; STAT1 inh: -42

What do the screens show for `CCOc1ccc(OCc2cccc(C(=O)O)c2)cc1`?
NF-kB neuron act: 12*

Results for Cc1ccccc1-c1nnc(-c2cccs2)o1 ?
APP 5'UTR act: 73; STAT3 blocker: -8; STAT1 act: 144*; STAT3 activator: 116; STAT1 inh: -48; NF-kB neuron act: 2.1

What do the screens show for `c1ccc(NC2=Nc3ccccc3CS2)cc1`?
APP 5'UTR act: 113; STAT3 blocker: 2; STAT1 act: 138*; STAT3 activator: 104; STAT1 inh: -41; NF-kB neuron act: 3.6*

Results for CC1(C)CC(=O)C2=C(C1)c1c(ccc3ccccc13)NC2c1ccc(Br)o1 (configuration not stated) ?
APP 5'UTR act: 6; STAT3 blocker: 14; STAT1 act: 98; STAT3 activator: 93; STAT1 inh: 2; NF-kB neuron act: 0.9

How did O=C(/C=C/c1ccc2c(c1)OCO2)Nc1nc2ccccc2s1 do in these assays?
APP 5'UTR act: 156*; STAT3 blocker: -2; STAT1 act: 146*; STAT3 activator: 97; STAT1 inh: -51; NF-kB neuron act: 1.1

How did COc1cc([N+](=O)[O-])ccc1N1C(=O)C2C3C=CC(C4CC34)C2C1=O (configuration not stated) do in these assays?
APP 5'UTR act: 2; STAT3 blocker: 3; STAT1 act: 102; STAT3 activator: 109; STAT1 inh: -3; NF-kB neuron act: 1.1

What do the screens show for `CCC1(c2ccc(F)cc2)NC(=O)N(CC(=O)Nc2ccc(C)c(S(=O)(=O)N3CCOCC3)c2)C1=O` (configuration not stated)?
APP 5'UTR act: -5; STAT3 blocker: -2; STAT1 act: 99; STAT3 activator: 102; STAT1 inh: 2; NF-kB neuron act: 1.1
